# In PubChem BioAssay:
# Activity calls are given as the source filed them.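 How the source made its calls, unless noted: active means visually confirmed hit in the image check and inhibition above 20%; inconclusive means visually confirmed hit but inhibition not above 20%; inactive means no visual hit in the image check.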
# What was measured:
# [1] = inhibitors of TNFa-induced NFkB p65 translocation, primary screen, imaging, HUVEC, MLSMR starter and 10KST1 sets (AID 438;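 active means inhibition above 20% together with a positive visual image hit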;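 further: compound added about 3h40 before a 20 min TNFalpha stimulation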;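 on inhibition: signal is the nuclear over cytoplasmic p65 intensity ratio per well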); conditions: HUVEC TNFa-induced p65 nuclear translocation; cell count: measured here: nuclei count (cytotoxicity indicator), at 2.08 µM; inhibition: at 2 µM, stronger effect = higher value, 0% TNFa-plus-vehicle, 100% no-TNFa wells
# [2] = reduction of polyQ htt aggregates in cells – imaging, exon1htt(103Q)mCFP cells, high-content imaging, primary screen (AID 483;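 active means visual image review flags a hit and inhibition of aggregation exceeds 20%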;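 further: compound exposure lasted 3 days before fixation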;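 on nuclei count: percent of the per-plate median nuclei count of sample wells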); conditions: exon1htt(103Q)mCFP cell line, aggregate imaging, at 2 µM; inhibition of aggregation: stronger effect = higher value; nuclei count: measured here: cell count, toxicity
# [3] = endothelial E-selectin expression blockers – imaging, HUVEC, immunofluorescence, MLSMR starter and 10KST1 sets, primary screen (AID 487); conditions: HUVEC TNFalpha-induced E-selectin immunofluorescence imaging, at 2 µM; inhibition: stronger effect = higher value; nuclei count: measured here: cell number, toxicity;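 on inhibition: signal is fraction of cell area covered by stained E-selectin grains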;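 on nuclei count: 100% = median nuclei count of all wells on the same plate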
# [4] = target: Voltage-gated potassium channel subunit beta-2 (Rattus norvegicus) (UniProt P62483); assay: inhibitors of rat Kvbeta2 reductase activity – biochemical, NADPH fluorescence, primary screen (AID 622;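 active means fluorescence slope higher than the sample average by over 3 SD, cut at about -0.22 in these data, passing the limit was not always enough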;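 further: slope of raw intensity against log time taken from 70 to 1610 s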); conditions: recombinant KvBeta, 4-cyanobenzaldehyde reduction, at 10 µM, stronger effect = higher value
# Voltage-gated potassium channel subunit beta-2 (Rattus norvegicus), sequence (P62483 whole entry, looked up): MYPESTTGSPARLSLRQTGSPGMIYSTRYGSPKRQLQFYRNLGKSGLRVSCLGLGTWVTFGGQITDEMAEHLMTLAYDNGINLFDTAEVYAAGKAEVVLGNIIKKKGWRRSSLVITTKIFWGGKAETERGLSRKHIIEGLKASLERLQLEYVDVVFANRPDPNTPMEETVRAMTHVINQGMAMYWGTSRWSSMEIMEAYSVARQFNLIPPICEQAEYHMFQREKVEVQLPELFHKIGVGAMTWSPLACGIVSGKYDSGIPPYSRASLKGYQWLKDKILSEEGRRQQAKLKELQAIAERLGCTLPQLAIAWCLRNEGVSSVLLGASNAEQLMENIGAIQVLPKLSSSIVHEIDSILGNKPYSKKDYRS
# [5] = target: Voltage-gated potassium channel subunit beta-2 (Rattus norvegicus) (UniProt P62483); assay: enhancers of rat Kvbeta2 NADPH turnover – biochemical, NADPH fluorescence, primary screen (AID 623;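 active means NADPH fluorescence slope more negative than the mean of all samples by about 3 SD, 99.7% confidence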;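 further: fluorescence intensity change per second fitted from 20 to 320 s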); conditions: Recombinant KvBeta, NADPH fluorescence decrease slope, 10 min; at 10 µM; stronger effect = lower value
# [6] = target: Muscarinic acetylcholine receptor M4 (Homo sapiens) (UniProt P08173); assay: M4-linked GIRK flux change, two-sided – cell-based, HEK293 M4/GIRK, thallium flux, BTC-AM, M4 allosteric agonist project, primary screen (AID 625;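 active means fluorescence slope after compound addition differing from the mean of all tested samples at 99.7% confidence, mostly higher but some lower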;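 further: thallium influx through GIRK channels coupled to M4 in HEK293 cells with BTC-AM dye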); conditions: at 10 µM, actives lie on both sides
# Muscarinic acetylcholine receptor M4 (Homo sapiens), sequence (P08173 whole entry, looked up): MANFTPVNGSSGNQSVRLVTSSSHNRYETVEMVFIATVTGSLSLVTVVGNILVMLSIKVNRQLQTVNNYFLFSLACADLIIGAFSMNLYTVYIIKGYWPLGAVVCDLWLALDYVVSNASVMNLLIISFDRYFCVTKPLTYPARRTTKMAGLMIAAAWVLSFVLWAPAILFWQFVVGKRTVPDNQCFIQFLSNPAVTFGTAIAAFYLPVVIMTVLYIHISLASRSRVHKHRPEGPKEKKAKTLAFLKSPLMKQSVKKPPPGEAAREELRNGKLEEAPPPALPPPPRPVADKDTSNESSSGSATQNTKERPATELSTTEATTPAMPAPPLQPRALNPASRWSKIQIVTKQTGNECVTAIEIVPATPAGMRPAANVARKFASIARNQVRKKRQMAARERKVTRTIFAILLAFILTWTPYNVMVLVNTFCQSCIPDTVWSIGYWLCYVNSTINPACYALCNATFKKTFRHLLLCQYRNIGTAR
# Procedure, shortened: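 assay system = HEK293 cells with M4 receptor and GIRK channels | medium = pH 7.3 thallium assay buffer | doses = 10 µM final, single point | timing = cells overnight at 37 °C, BTC-AM loading 1 h, reads 2 min total | signal = BTC-AM fluorescence, 1 Hz kinetic reads | read-out = post-addition slope, 15–24 s, of baseline-normalized fluorescence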
# [7] = blockers of RIG-like receptor reporter activation – cell-based, Sendai virus stimulus, luciferase, 10K MLSCN set, TLR/RLR signaling modifier project, primary screen (AID 602276;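 active means inhibition at or above 50% at 10 µM; inactive means inhibition below 50%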;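 further: firefly luciferase from ISG56 promoter only with Renilla not read in this screen; 0% = Sendai virus plus DMSO and 100% = medium plus DMSO without virus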); conditions: HEK293 RL24 IRF3 luciferase reporter, at 10 µM, stronger effect = higher value
# [8] = TLR3 IRF3 reporter activation blockers – cell-based, poly I:C stimulus, luciferase, 10K MLSCN set, primary screen (AID 602277;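 active means inhibition of the reporter signal at or above 50%; inactive means inhibition below 50%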); conditions: HEK293-TLR3 RL24 IRF3 luciferase reporter, at 10 µM, stronger effect = higher value
SMILES,cell count [1],inhibition [1],inhibition of aggregation [2],nuclei count [2] [%],inhibition [3],nuclei count [3] [%],fluorescence slope [4],NADPH fluorescence slope [5],fluorescence slope [6],inhibition [7],inhibition [8]
O=c1[nH]c2ccc(S(=O)(=O)N3CCN(C4CCCCC4)CC3)cc2[nH]c1=O,264,-7.8% (inactive),-36.5% (inactive),90.7,-52.5% (inactive),122,-0.484 (inactive),-0.000259 (inactive),0.00453 (inactive),-0.0358% (inactive),6.71% (inactive)
CCOC(=O)c1sc(C)c2c(=O)n(CC)nnc12,304,0.8% (inactive),-14.4% (inactive),102,-56% (inactive),109,-0.523 (inactive),-2.3e-06 (inactive),0.00361 (inactive),6.72% (inactive),4.72% (inactive)
COc1ccc(-c2nc(N3CCCC3)[nH]c(=O)c2C#N)cc1,373,-48.5% (inactive),-7.1% (inactive),107,-50.2% (inactive),114,-0.471 (inactive),-1.8e-05 (inactive),0.0047 (inactive),18.9% (inactive),13% (inactive)
COc1cccc(C(=O)Nc2ccc(N(C)C)cc2)c1OC,718,0.8% (inactive),1.4% (inactive),104,-79.8% (inactive),109,-0.493 (inactive),1.7e-05 (inactive),0.00556 (inactive),-4.94% (inactive),-69.6% (inactive)
CCCOc1ccc(C2c3c(oc4ccccc4c3=O)C(=O)N2CCCN2CCOCC2)cc1 (stereo not drawn),559,16.8% (inactive),26.2% (inactive),100,-18.5% (inactive),101,-0.413 (inactive),-1.1e-05 (inactive),0.00521 (inactive),11.7% (inactive),21.3% (inactive)
Cc1onc(-c2c(Cl)cccc2Cl)c1C(=O)NCCCN1CCOCC1,618,3.6% (inactive),13.7% (inactive),100,-48.9% (inactive),84,-0.47 (inactive),-2.9e-05 (inactive),0.00479 (inactive),9.5% (inactive),10.6% (inactive)
Cc1nc2nc(SCC(=O)NCc3ccco3)nn2c(C)c1Cc1ccccc1,457,1.4% (inactive),-6.7% (inactive),112,-10.5% (inactive),126,-0.353 (inactive),-2.9e-05 (inactive),0.0066 (inactive),-7.73% (inactive),0.532% (inactive)
Nc1nonc1-c1noc(-c2ccccc2Br)n1,384,-1.6% (inactive),-6.3% (inactive),63,-23.9% (inactive),112,-0.252 (inactive),-2.2e-05 (inactive),0.00797 (inactive),5.89% (inactive),-26.2% (inactive)
CN(Cc1ccccc1)Cc1nc2c([nH]1)c(=O)[nH]c(=O)n2C,276,12.9% (inactive),-1.6% (inactive),96,69.5% (active),91.4,-0.371 (inactive),-0.000115 (inactive),0.0061 (inactive),7.51% (inactive),14.7% (inactive)
O=C(COC(=O)c1ccc(S(=O)(=O)Nc2ccccc2)cc1)NCCN1C(=O)CSC1=O,396,-3.1% (inactive),2.9% (inactive),105,-88.8% (inactive),117,-0.372 (inactive),-8.7e-05 (inactive),0.0079 (inactive),0.13% (inactive),19.9% (inactive)
Cc1ccc2cc(CN(CC(C)C)C(=O)C3CCCO3)c(=O)[nH]c2c1 (stereo not drawn),510,6.3% (inactive),12% (inactive),90,-62.4% (inactive),147,-0.565 (inactive),6.7e-05 (inactive),0.00521 (inactive),3.89% (inactive),26.4% (inactive)
NC(=O)SCC(=O)Nc1cccc(Cl)c1,449,-0.5% (inactive),-7.6% (inactive),119,-267% (inactive),132,-0.576 (inactive),-1.5e-06 (inactive),0.00648 (inactive),18.6% (inactive),15.3% (inactive)
COC(=O)C(C)Oc1ccc2c3c(c(=O)oc2c1)CCCCC3 (stereo not drawn),648,-7.8% (inactive),-24.4% (inactive),106,-170% (inactive),103,-0.496 (inactive),-1.7e-05 (inactive),0.00349 (inactive),9.54% (inactive),12.4% (inactive)
Cc1ccc(-c2cc(C(=O)N3CCCC3)no2)cc1,471,7.3% (inactive),-20.5% (inactive),19.5,-1.1% (inactive),106,-0.585 (inactive),1.3e-05 (inactive),0.00612 (inactive),-46.7% (inactive),-130% (inactive)
CC(C(=O)N1CCOCC1)N1c2cccc3cccc(c23)S1(=O)=O (stereo not drawn),341,-13.3% (inactive),8.6% (inactive),109,-31.4% (inactive),102,-0.548 (inactive),-2.9e-05 (inactive),0.00313 (inactive),17.3% (inactive),20.6% (inactive)
CC1(C)Cc2c(sc3ncnc(N)c23)CO1,545,-14.9% (inactive),5.4% (inactive),114,-122% (inactive),108,-0.384 (inactive),-2.5e-05 (inactive),0.00833 (inactive),15.3% (inactive),16.7% (inactive)
COC(=O)c1sc(NC(=O)c2ccoc2C)nc1C,554,-7.5% (inactive),8.8% (inactive),94.1,15.5% (inactive),98,-0.557 (inactive),8.6e-06 (inactive),0.00464 (inactive),-18.1% (inactive),-76.5% (inactive)
CC(C(=O)N1CCc2ccccc21)N1CCc2ccccc2C1 (stereo not drawn),597,-1% (inactive),16.1% (inactive),91.1,-86.5% (inactive),99.9,-0.455 (inactive),0.000133 (inactive),0.00595 (inactive),10.2% (inactive),22.3% (inactive)
CCC(c1nnnn1CCOC)N(Cc1ccc(C)cc1)Cc1cc2cc(OC)ccc2[nH]c1=O (stereo not drawn),519,1.9% (inactive),11.8% (inactive),99.2,-127% (inactive),134,-0.565 (inactive),-5.3e-05 (inactive),0.00576 (inactive),19% (inactive),27.8% (inactive)
Cc1ccc(OCC(=O)N2CCN(C(=O)CCC3CCCC3)CC2)cc1,319,0.5% (inactive),-30.7% (inactive),84.9,-1.5% (inactive),108,-0.242 (inactive),-1.9e-05 (inactive),0.00663 (inactive),12% (inactive),11.5% (inactive)
CC(C(=O)N1CC2(C)CC1CC(C)(C)C2)N1C(=O)c2ccccc2C1=O (stereo not drawn),239,5.1% (inactive),14.3% (inactive),99.8,-114% (inactive),95.5,-0.504 (inactive),-5.6e-05 (inactive),0.00376 (inactive),20.7% (inactive),17.3% (inactive)
O=C(Cn1cnc2c(nnn2-c2ccc(F)cc2)c1=O)NCc1ccco1,657,9.2% (inactive),-33.9% (inactive),78.6,-8.8% (inactive),122,-0.596 (inactive),-4.4e-06 (inactive),0.00537 (inactive),5.73% (inactive),12% (inactive)
O=c1cc(-c2ccco2)oc2ccc(Cl)cc12,286,-0.8% (inactive),19.7% (inactive),70,32.1% (inactive),111,-0.568 (inactive),-2.4e-05 (inactive),0.00691 (inactive),6.8% (inactive),-71.7% (inactive)
COc1ccccc1C(=O)N1CCCC(c2nc(-c3cc(OC)c(OC)c(OC)c3)no2)C1 (stereo not drawn),307,0.5% (inactive),-0.4% (inactive),120,19.1% (inactive),100,-0.474 (inactive),-3.6e-05 (inactive),0.0058 (inactive),12.4% (inactive),16.1% (inactive)
O=C(NCCCN1CCOCC1)C1CC(=O)N(CCc2ccccc2)C1 (stereo not drawn),295,-1% (inactive),0.4% (inactive),104,-88% (inactive),117,-0.545 (inactive),1.7e-05 (inactive),0.00479 (inactive),15.2% (inactive),22.3% (inactive)
O=c1c2ccccc2nnn1CSc1nc2cc(Cl)ccc2c(=O)n1Cc1ccco1,386,12.2% (inactive),7.5% (inactive),76,-101% (inactive),113,-0.56 (inactive),-5e-05 (inactive),0.00813 (inactive),-18.1% (inactive),-12.2% (inactive)
CCOCCCNCC(=O)N1CCN(S(=O)(=O)c2ccc(C)cc2)CC1,642,19.3% (inactive),-0.2% (inactive),94.5,-61.6% (inactive),131,-0.614 (inactive),1.2e-05 (inactive),0.00526 (inactive),7.31% (inactive),27.6% (inactive)
O=S(=O)(NCCc1ccccn1)c1cccs1,601,-23% (inactive),-31.3% (inactive),119,-28.9% (inactive),147,-0.417 (inactive),-0.000114 (inactive),0.00561 (inactive),19.1% (inactive),34.4% (inactive)
